The values that follow come from ChEMBL document CHEMBL4616587, “Kolavenic acid analog restores growth in HSET-overproducing fission yeast cells and multipolar mitosis in MDA-MB-231 human cells” (Bioorg Med Chem, 2020).

Assay [1] deals with Schizosaccharomyces pombe. Put plainly: Inhibition of HSET in Schizosaccharomyces pombe TY27 overexpressing GFP-HSET assessed as inhibition of HSET overproduction-induced lethal growth defects by measuring growth restoring activity incubated for 3 days by agar plate-based method. In short, it runs like this:
(§1)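 Fission yeast TY27: drug-sensitive YA8 background (h+ bfr1::ura4+ pmd1::hisG leu1 ura4) carrying the pREP41-GFP-HSET plasmid, with the pREP41-GFP vector strain TY26 alongside. Simple plate assay on rich YE5S agar plates, read as restoration of growth of the HSET-overproducing cells. Screened set included SCADS Inhibitor Kits and inhibitors aimed at tubulin or Eg5.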

Assay [2] concerns Schizosaccharomyces pombe. The assay is described as follows: Inhibition of HSET in Schizosaccharomyces pombe TY27 overexpressing GFP-HSET assessed as inhibition of HSET overproduction-induced lethal growth defects by measuring growth restoring activity at 6.25 to 50 ug/spot incubated for 3 days by agar plate-based method. The method, boiled down: as §1
For assay [3], the system named is Schizosaccharomyces pombe. Put plainly: Inhibition of HSET in Schizosaccharomyces pombe TY27 overexpressing GFP-HSET assessed as inhibition of HSET overproduction-induced lethality by measuring cell growth at 2.8 uM incubated for 2 to 3 days (reference value: 6%). On the set-up: scale not given: the % may be the effect or the level left.
Assay [4] relates to Schizosaccharomyces pombe. The assay is described as follows: Inhibition of HSET in Schizosaccharomyces pombe TY27 overexpressing GFP-HSET assessed as inhibition of HSET overproduction-induced lethality by measuring cell viability at 2.8 uM incubated for 2 to 3 days relative to control.
Assay [5] concerns Schizosaccharomyces pombe. Put plainly: Inhibition of HSET in Schizosaccharomyces pombe TY27 overexpressing GFP-HSET assessed as reversion of HSET-induced lethal abnormal monopolar spindle formation to bipolar formation by measuring cells containing monopolar spindles at 0.1 ug/ml incubated for 2 days by wide field inverted epifluorescence microscopic method (reference value: 76%). Also noted: scale not given: the % may be the effect or the level left.

Assay [6] relates to Schizosaccharomyces pombe. The assay is described as follows: Inhibition of HSET in Schizosaccharomyces pombe TY27 overexpressing GFP-HSET assessed as reversion of HSET-induced lethal abnormal monopolar spindle formation to bipolar formation by measuring cells containing monopolar spindles at 1 ug/ml incubated for 2 days by wide field inverted epifluorescence microscopic method (reference value: 76%). Also noted: scale not given: the % may be the effect or the level left.

The next assay has as its system MDA-MB-231. The assay is described as follows: Antiproliferative activity against human MDA-MB-231 cells assessed as inhibition of cell viability incubated for 48 hrs by MTT assay. Particulars: MDA-MB-231, 48 h. Format: functional, cell-based.
The subject of another assay is WI-38. The assay is described as follows: Antiproliferative activity against human WI38 cells assessed as inhibition of cell viability incubated for 48 hrs by MTT assay. The class given is functional, cell-based. The conditions noted are these: WI-38, 48 h.
The target in assay [7] is T1, Kinesin-like protein KIFC1 (Homo sapiens) (UniProt Q9BW19).
T1 sequence (whole entry): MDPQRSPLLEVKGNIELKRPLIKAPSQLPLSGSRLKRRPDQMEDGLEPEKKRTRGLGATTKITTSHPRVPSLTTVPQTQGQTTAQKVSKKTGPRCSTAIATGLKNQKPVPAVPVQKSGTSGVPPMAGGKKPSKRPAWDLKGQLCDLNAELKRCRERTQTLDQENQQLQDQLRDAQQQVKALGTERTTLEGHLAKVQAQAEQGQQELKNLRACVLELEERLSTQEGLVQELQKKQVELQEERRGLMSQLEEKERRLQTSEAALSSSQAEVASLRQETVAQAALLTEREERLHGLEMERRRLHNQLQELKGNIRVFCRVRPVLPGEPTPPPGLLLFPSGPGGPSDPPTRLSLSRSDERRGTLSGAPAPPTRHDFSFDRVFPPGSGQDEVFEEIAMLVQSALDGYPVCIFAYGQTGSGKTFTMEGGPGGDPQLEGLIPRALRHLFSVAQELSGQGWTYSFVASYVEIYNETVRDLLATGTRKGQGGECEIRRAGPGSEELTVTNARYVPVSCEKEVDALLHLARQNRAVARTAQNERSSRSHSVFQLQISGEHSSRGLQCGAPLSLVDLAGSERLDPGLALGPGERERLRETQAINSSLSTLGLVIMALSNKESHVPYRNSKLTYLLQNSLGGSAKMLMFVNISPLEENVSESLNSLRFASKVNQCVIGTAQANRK
Put plainly: Inhibition of HSET in human MDA-MB-231 cells overexpressing HSET and possessing supernumerary centrosomes assessed as inhibition of centrosome clustering by measuring increase in multipolar spindle formation at 250 uM incubated for 24 hrs by Hoechst 33342 staining based fluorescence microscopic method. The class given is cell-based.

For assay [8], the system named is Schizosaccharomyces pombe. The assay is described as follows: Inhibition of HSET in Schizosaccharomyces pombe TY27 overexpressing GFP-HSET assessed as inhibition of HSET overproduction-induced lethality by measuring increase in cell viability at 2.8 uM incubated for 2 to 3 days relative to control.
Assay [9] has as its system Schizosaccharomyces pombe. Put plainly: Inhibition of HSET in Schizosaccharomyces pombe TY27 overexpressing GFP-HSET assessed as inhibition of HSET overproduction-induced lethality by measuring cell growth at 3.3 uM incubated for 2 to 3 days (reference value: 5%). On the set-up: scale not given: the % may be the effect or the level left.
The test system of assay [10] is Schizosaccharomyces pombe. Put plainly: Inhibition of HSET in Schizosaccharomyces pombe TY27 overexpressing GFP-HSET assessed as inhibition of HSET overproduction-induced lethality by measuring cell viability at 3.3 uM incubated for 2 to 3 days relative to control.
Assay [11] deals with Schizosaccharomyces pombe. Put plainly: Inhibition of HSET in Schizosaccharomyces pombe TY27 overexpressing GFP-HSET assessed as inhibition of HSET overproduction-induced lethality by measuring increase in cell viability at 3.3 uM incubated for 2 to 3 days relative to control.
Assay [12] concerns Schizosaccharomyces pombe. The assay is described as follows: Inhibition of tubulin in Schizosaccharomyces pombe TY27 overexpressing GFP-HSET assessed as growth restoring activity incubated for 3 days by agar plate-based method. In short, it runs like this:
as §1

Assay [13] has as its system Schizosaccharomyces pombe. The assay is described as follows: Inhibition of Eg5 in Schizosaccharomyces pombe TY27 overexpressing GFP-HSET assessed as growth restoring activity incubated for 3 days by agar plate-based method. In short, it runs like this:
as §1

In assay [14] the test system is Schizosaccharomyces pombe. The assay is described as follows: Inhibition of HSET in Schizosaccharomyces pombe TY27 overexpressing GFP-HSET assessed as inhibition of HSET overproduction-induced lethal growth defects by measuring growth restoring activity at 25 ng/spot incubated for 3 days by agar plate-based method. The method, boiled down: as §1
The subject of assay [15] is Schizosaccharomyces pombe. The assay is described as follows: Inhibition of HSET in Schizosaccharomyces pombe TY27 overexpressing GFP-HSET assessed as inhibition of HSET overproduction-induced lethality by measuring cell growth at 0.25 uM incubated for 2 to 3 days (reference value: 8%). Also noted: scale not given: the % may be the effect or the level left.
Assay [16] has as its system Schizosaccharomyces pombe. Put plainly: Inhibition of HSET in Schizosaccharomyces pombe TY27 overexpressing GFP-HSET assessed as inhibition of HSET overproduction-induced lethality by measuring cell viability at 0.25 uM incubated for 2 to 3 days relative to control.
Assay [17] has as its system Schizosaccharomyces pombe. Put plainly: Inhibition of HSET in Schizosaccharomyces pombe TY27 overexpressing GFP-HSET assessed as reversion of HSET-induced lethal abnormal monopolar spindle formation to bipolar formation by measuring cells containing monopolar spindles at 0.01 ug/ml incubated for 2 days by wide field inverted epifluorescence microscopic method (reference value: 76%). Also noted: scale not given: the % may be the effect or the level left.

Assay [18] concerns the target T1, Kinesin-like protein KIFC1 (Homo sapiens). The assay is described as follows: Inhibition of HSET in human MDA-MB-231 cells overexpressing HSET and possessing supernumerary centrosomes assessed as inhibition of centrosome clustering by measuring bipolar spindle formation at 20 uM incubated for 24 hrs by Hoechst 33342 staining based fluorescence microscopic method relative to control. Format: cell-based. Also noted: scale not given: the % may be the effect or the level left.

The target is the same in assay [19]. Put plainly: Inhibition of HSET in human MDA-MB-231 cells overexpressing HSET and possessing supernumerary centrosomes assessed as inhibition of centrosome clustering by measuring bipolar spindle formation at 40 uM incubated for 24 hrs by Hoechst 33342 staining based fluorescence microscopic method relative to control. Format: cell-based. On the set-up: scale not given: the % may be the effect or the level left.

The target is the same in assay [20]. Put plainly: Inhibition of HSET in human MDA-MB-231 cells overexpressing HSET and possessing supernumerary centrosomes assessed as inhibition of centrosome clustering by measuring increase in multipolar spindle formation at 20 uM incubated for 24 hrs by Hoechst 33342 staining based fluorescence microscopic method relative to control. On the set-up: scale not given: the % may be the effect or the level left. The class given is cell-based.

Assay [21] has the same target. Put plainly: Inhibition of HSET in human MDA-MB-231 cells overexpressing HSET and possessing supernumerary centrosomes assessed as inhibition of centrosome clustering by measuring increase in multipolar spindle formation at 40 uM incubated for 24 hrs by Hoechst 33342 staining based fluorescence microscopic method relative to control. The class given is cell-based. On the set-up: scale not given: the % may be the effect or the level left.

The target is the same in assay [22]. The assay is described as follows: Inhibition of HSET in human MDA-MB-231 cells overexpressing HSET and possessing supernumerary centrosomes assessed as inhibition of centrosome clustering by measuring increase in multipolar spindle formation incubated for 24 hrs by Hoechst 33342 staining based fluorescence microscopic method. The class given is cell-based.

Assay [23] concerns Schizosaccharomyces pombe. The assay is described as follows: Inhibition of HSET in Schizosaccharomyces pombe TY27 overexpressing GFP-HSET assessed as inhibition of HSET overproduction-induced lethality by measuring increase in cell viability at 0.25 uM incubated for 2 to 3 days relative to control.

The source made the active and inactive calls. The rule behind the calls is not given here. Bounds are passed on as bounds.

By IC50 is commonly meant the concentration that gives 50% inhibition.

For the molecule `CC(=O)O[C@@H]1C[C@@]2(C)C(C)=CCC[C@@H]2[C@@](C)(CC/C(C)=C/C(=O)O)[C@@H]1C`, the “growth restoration (qualitative)” value in assay [1] was “Dose-dependent effect”. For the same molecule, the inhibition entry in assay [2] and in assay [7] was “inactive” throughout. Besides, the Activity in assay [3] came out at 8%; in assay [4] it was 81%; in assay [5], 49%; in assay [6] it was 11%. Moreover, the IC50 in the assay on MDA-MB-231 came out at 261 µM; in the assay on WI-38, 265 µM. Besides, the fold change (FC) in [8] was above 2.
Consider `CC1=CCC[C@@H]2[C@@](C)(CC/C(C)=C/C(=O)O)[C@H](C)CC[C@@]12C` [KOLAVENIC ACID], for which, in [1], the “growth restoration (qualitative)” value was “Dose-dependent effect”. The Activity in [9] came out at 8%; in assay [10], 59%; in [5], 50%; in assay [6] it was 7%. The IC50 was 272 µM in the assay on MDA-MB-231 and 265 µM in the assay with WI-38. For the same molecule, in assay [7], the inhibition result was “inactive”. The fold change (FC) in assay [11] is above 2.
With `COC(=O)Nc1nc2cc(C(=O)c3cccs3)ccc2[nH]1`, the inhibition result in [12] is “inactive”.
Turning to `COc1cccc2c1C(=O)c1c(O)c3c(c(O)c1C2=O)C[C@@](O)(C(=O)CO)C[C@@H]3O[C@H]1C[C@H](N)[C@H](O)[C@H](C)O1` [DOXORUBICIN], the IC50 with MDA-MB-231 was 4.4 µM.
Regarding `CCCc1cc(C(=O)N[C@H](Cc2ccc(-c3cccc(OC(F)(F)F)c3)nc2)C(=O)N[C@@H]2CCNC2)sc1C`, in [1], the “growth restoration (qualitative)” value was “Dose-dependent effect”.
On to `CCOC(=O)C1=C(C)NC(=S)NC1c1cccc(O)c1` (centres undefined), for which, in assay [13], the inhibition entry was “inactive”.
With `CC(=O)O[C@H]1C(=O)[C@@]2(C)[C@H]([C@H](OC(=O)c3ccccc3)[C@]3(O)C[C@H](OC(=O)[C@H](O)[C@@H](NC(=O)c4ccccc4)c4ccccc4)C(C)=C1C3(C)C)[C@]1(OC(C)=O)CO[C@@H]1C[C@@H]2O`, the inhibition result in [12] is “inactive”.
With `CC[C@]1(O)C[C@H]2CN(CCc3c([nH]c4ccccc34)[C@@](C(=O)OC)(c3cc4c(cc3OC)N(C)[C@H]3[C@@](O)(C(=O)OC)[C@H](OC(C)=O)[C@]5(CC)C=CCN6CC[C@]43[C@@H]65)C2)C1`, the inhibition entry in assay [12] is “inactive”.
On to `C/C=C(\C)C(=O)O[C@@H]1C[C@@H](C)[C@@](C)(CC/C(C)=C/C(=O)O)[C@@H]2CCC=C(C)[C@]12C`, for which the “growth restoration (qualitative)” value in [1] is “Dose-dependent effect”. Further, the inhibition result in [14] was “inactive”. Further, the Activity in assay [15] was 13%; in assay [16] it was 89%; in assay [17], 53%; in assay [5], 12%; in [18] it was 49%; in [19], 23%. For the same molecule, the Activity in [20] stood at 44%; in assay [21], 77%. For the same molecule, the figures for the concentration for half-maximal inhibition (IC50) in the assay with MDA-MB-231 and in the assay with WI-38 were 81.9 µM and 100 µM, respectively. Further, in assay [22], the inhibition entry is “Dose-dependent effect”. Further, the fold change (FC) in assay [23] is above 2.
